From ChEMBL document CHEMBL1126801, “Synthesis and antiviral activity of 2'-substituted 9-[2-(phosphonomethoxy)ethyl]guanine analogues” (J Med Chem, 1993)

Experiments:
[1] = Toxic concentration, in CEM cells estimated by the XTT assay; type: toxicity, cell-based; settings: human, CCRF-CEM (CEM) cells; read-out: TC50 (the source's name)
[2] = system: Human immunodeficiency virus 1; assay: Tested in vitro against human immunodeficiency virus (HIV) infected CEM cells using XTT assay (HIV-HRF strain); NA = not active at 100 uM; type: functional, organism-based; settings: ccrf-cem
Procedure, shortened: (§1)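 Anti-HIV XTT assay in HIV-infected CEM cells, using the LAV-BRU or HIV-HRF strain as the line names. The value is the 50% inhibitory concentration. The top concentration tested was 100 μM, and inactivity there is scored NA.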

[3] = Tested in vitro against HSV 2 from Wi-38 cells; type: organism-based; settings: human alphaherpesvirus 2, WI-38 cells; read-out: TC50 (the source's name)
[4] = Tested in vitro against HCMV from WI-38 cells; type: organism-based; settings: human betaherpesvirus 5, WI-38 cells; read-out: TC50 (the source's name)
Human alphaherpesvirus 2 [5] = assay: Tested in vitro against HSV 2 from WI-38 cells; NA= not active at 100 uM; type: functional, organism-based
Human betaherpesvirus 5 [6] = assay: Tested in vitro against HCMV from WI-38 cells; NA= not active at 100 uM; type: functional, organism-based
[7] = system: Human immunodeficiency virus 1; assay: Tested in vitro against human immunodeficiency virus (HIV) infected CEM cells using XTT assay (LAV-BRU strain); NA = not active at 100 uM; type: functional, organism-based; settings: ccrf-cem; procedure, shortened: as §1
Human alphaherpesvirus 2 [8] = assay: Tested in vitro against HSV 2 G strain in vero cells; NA= not active at 100 uM; type: functional, organism-based
Procedure, shortened: (§2)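 Plaque reduction assay against HSV-2 strain G in Vero cells, giving a 50% inhibitory concentration. The top concentration tested was 100 μM, and inactivity there is scored NA.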

Human betaherpesvirus 5 [9] = assay: (§3) Tested in vitro against HCMV AD-169 strain in MRC-5 cells; type: functional, organism-based; settings: Human betaherpesvirus 5, MRC5
Procedure, shortened: (§4)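 Plaque reduction assay against HCMV strain AD-169 in MRC-5 cells, giving a 50% inhibitory concentration. The top concentration tested was 100 μM, and inactivity there is scored NA.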

[10] = as §3; type: ADME, organism-based, MRC5; settings: human betaherpesvirus 5, MRC-5 cells; read-out: TC50 (the source's name)
[11] = (§5) Tested in vitro against HSV 2 G strain in vero cells; type: organism-based; settings: human alphaherpesvirus 2, Vero cells; read-out: TC50 (the source's name)
Human betaherpesvirus 5 [12] = assay: Tested in vitro against HCMV AD-169 strain in MRC-5 cells; NA= not active at 100 uM; type: functional, organism-based; settings: mrc5; procedure, shortened: as §4
CCRF-CEM = assay: Cell growth toxicity against CEM cells after treatment with compound for 72 hours; type: functional; settings: Homo sapiens
Procedure, shortened: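 Cytotoxicity in CEM cells: cells counted after 72 h drug exposure; the value is the concentration giving 50% cell growth toxicity.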

[13] = system: Human immunodeficiency virus 1; assay: Tested in vitro against human immunodeficiency virus (HIV) infected CEM cells using XTT assay (HIV-HRF strain); type: functional, organism-based; settings: Human immunodeficiency virus 1, CCRF-CEM; procedure, shortened: as §1
Human betaherpesvirus 5 [14] = assay: Tested in vitro against HCMV from WI-38 cells; NA= not active at 100 uM as determined in WI-38 cells; type: functional, organism-based
[15] = Ratio between TC50 against human immunodeficiency virus infected CEM cells and IC50 against CEM cells; type: functional, CCRF-CEM
Procedure, shortened: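 Selectivity index is TC50 divided by IC50. TC50 is the 50% toxic concentration from the XTT assay in CEM cells. IC50 is the 50% inhibitory concentration from the XTT assay in HIV-infected CEM cells.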

[16] = Tested in vitro against HSV 2 from WI-38 cells; type: organism-based; settings: human alphaherpesvirus 2, WI-38 cells; read-out: TC50 (the source's name)
[17] = system: Human immunodeficiency virus 1; assay: Tested in vitro against human immunodeficiency virus (HIV) infected CEM cells using XTT assay (LAV-BRU strain); type: functional, organism-based; settings: Human immunodeficiency virus 1, CCRF-CEM; procedure, shortened: as §1
Human alphaherpesvirus 2 [18] = assay: as §5; type: functional, organism-based; settings: Human alphaherpesvirus 2, Vero; procedure, shortened: as §2
Human alphaherpesvirus 2 [19] = assay: as §5; type: functional, organism-based, herpes simplex virus; settings: Human alphaherpesvirus 2, Vero; procedure, shortened: as §2

SMILES	CC50 [1] [µM]	IC50 (Human alphaherpesvirus 2 [8])	IC50 (Human betaherpesvirus 5 [9]) [µM]	CC50 [10] [µM]	CC50 [11] [µM]	CC50 (CCRF-CEM) [µM]	Selectivity index [15]	IC50 [17] [µM]	further results
Nc1nc(O)c2ncn(C[C@H](OCP(=O)(O)O)C3CC3)c2n1	> 1000	–	–	–	–	–	–	–	IC50 [2]: Not Active; CC50 [3]: > 300 µM; CC50 [4]: > 300 µM; IC50 (Human alphaherpesvirus 2 [5]): Not Active; IC50 (Human betaherpesvirus 5 [6]): Not Active
Nc1nc(O)c2ncn(C[C@H](CCO)OCP(=O)(O)O)c2n1	> 500	Not Active	162	> 300	300	–	–	–	IC50 [7]: Not Active
[N-]=[N+]=NCC[C@@H](Cn1cnc2c(O)nc(N)nc21)OCP(=O)(O)O	> 500	Not Active	–	300	300	–	–	–	IC50 [7]: Not Active; IC50 (Human betaherpesvirus 5 [12]): Not Active
C=C[C@H](Cn1cnc2c(O)nc(N)nc21)OCP(=O)(O)O	> 1000	–	–	–	–	> 1590	>77	–	IC50 [13]: 13 µM; CC50 [4]: > 300 µM; IC50 (Human betaherpesvirus 5 [14]): Not Active
CC[C@@H](Cn1cnc2c(O)nc(N)nc21)OCP(=O)(O)O	> 500	Not Active	–	300	300	–	>2	–	IC50 [13]: 252 µM; IC50 (Human betaherpesvirus 5 [12]): Not Active
CC[C@H](Cn1cnc2c(O)nc(N)nc21)OCP(=O)(O)O	1000	–	–	–	–	–	19	–	IC50 [13]: 54 µM; CC50 [16]: > 300 µM; CC50 [4]: > 300 µM; IC50 (Human alphaherpesvirus 2 [5]): Not Active; IC50 (Human betaherpesvirus 5 [6]): Not Active
C[C@@H](Cn1cnc2c(O)nc(N)nc21)OCP(=O)(O)O	–	–	16	> 330	> 330	12	25	12	IC50 (Human alphaherpesvirus 2 [18]): 43 µM
C=C[C@@H](Cn1cnc2c(O)nc(N)nc21)OCP(=O)(O)O	> 1000	Not Active	–	> 300	300	> 1590	>20	–	IC50 [13]: 49 µM; IC50 (Human betaherpesvirus 5 [12]): Not Active
Nc1nc(O)c2ncn(C[C@H](CCF)OCP(=O)(O)O)c2n1	> 500	Not Active	–	300	300	–	–	–	IC50 [7]: Not Active; IC50 (Human betaherpesvirus 5 [12]): Not Active
Nc1nc(O)c2ncn(C[C@@H](CCO)OCP(=O)(O)O)c2n1	> 450	Not Active	–	–	300	–	–	–	IC50 [7]: Not Active
C[C@H](Cn1cnc2c(O)nc(N)nc21)OCP(=O)(O)O	> 500	–	16	> 330	> 330	180	>500	1	IC50 (Human alphaherpesvirus 2 [18]): 82 µM
Nc1nc(O)c2ncn(C[C@@H](OCP(=O)(O)O)C3CC3)c2n1	91	Not Active	–	–	300	–	–	–	IC50 [2]: Not Active
Nc1nc(O)c2ncn(CC(CF)OCP(=O)(O)O)c2n1 (single isomer, unassigned; form 1)	> 500	–	136	> 310	> 310	427	> 63	8	–
Nc1nc2c(ncn2CC(CO)OCP(=O)(O)O)c(=O)[nH]1 (single isomer, unassigned; form 1)	> 500	–	1.6	> 310	> 310	–	> 1	500	IC50 (Human alphaherpesvirus 2 [19]): 97 µM
Nc1nc(O)c2ncn(CC(CCl)OCP(=O)(O)O)c2n1 (single isomer, unassigned; form 1)	> 500	Not Active	51	> 300	> 300	870	> 11	45	–
[N-]=[N+]=NCC(Cn1cnc2c(O)nc(N)nc21)OCP(=O)(O)O (single isomer, unassigned; form 1)	> 1000	Not Active	33	> 300	> 300	> 1400	> 200	–	IC50 [13]: 5 µM
[N-]=[N+]=NCC(Cn1cnc2c(O)nc(N)nc21)OCP(=O)(O)O (single isomer, unassigned; form 2)	> 1000	Not Active	15	> 300	> 300	134	> 20	–	IC50 [13]: 51 µM
Nc1nc(O)c2ncn(CC(CCl)OCP(=O)(O)O)c2n1 (single isomer, unassigned; form 2)	> 500	Not Active	112	300	300	> 1500	> 10	50	–
Nc1nc(O)c2ncn(CC(CO)OCP(=O)(O)O)c2n1 (single isomer, unassigned; form 2)	–	–	0.8	> 310	> 310	–	< 1	> 500	IC50 (Human alphaherpesvirus 2 [18]): 99 µM
Nc1nc(O)c2ncn(CC(CF)OCP(=O)(O)O)c2n1 (single isomer, unassigned; form 2)	> 500	–	150	> 310	> 310	93	> 71	7	–
Nc1nc2c(ncn2CCOCP(=O)(O)O)c(=O)[nH]1 [GS-438]	–	–	0.09	30	17	0.2	75	0.2	IC50 (Human alphaherpesvirus 2 [18]): 1.1 µM
